Screening data deposited in PubChem by several laboratories.
Sampled rows, rich in hits. Any-hit rate of the full collection: about 2%.
FID counter: displaces DNA intercalator in HCV helicase counter-screen | inhibition, % at 7.9 µM | hit rate 0.17% among 290,000 | DNA fluorescent intercalator displacement, fluorescence; in the data active means inhibition above about 37%;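 further: higher means more ethidium bromide displaced from hairpin DNA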
HCV core dimer: blocks dimerization of HCV core protein; TR-FRET GST/Flag-core106 dimerization, 1536-well; inhibition, % at 5 µM; hit rate 0.33% among 300,000;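 active means inhibition above the mean of all tested compounds plus 3 SD, set per screening campaign, cut at about 45% in these data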
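Assay system: GST-tagged and Flag-tagged HCV core protein residues 1-106 / Times: compound-protein-antibody incubation 4 h at 22.5 °C / Signal: time-resolved FRET, ex 340 nm, em 617 and 671 nm / Evaluation: % inhibition based on acceptor/donor emission ratio / Benchmarks: wells lacking GST-core106 and wells with excess unlabelled core106 / Repeats: singlicate, one well per compound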
PABP1 MLLE inh: blocks PAM2 peptide binding to the PABP1 MLLE domain | GST-MLLE / FITC-PAM2 fluorescence polarization | inhibition, % at 20 µM | hit rate 0.36% among 360,000 | AID 588489; in the data active means inhibition above about 35%, passing the limit was not always enough
NS3 helicase inh: inhibitors of Hepatitis C virus NS3 helicase; NS3 helicase DNA unwinding, Cy5 molecular beacon fluorescence; inhibition, % at 10.9 µM; hit rate 0.56% among 290,000;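 active means inhibition above the mean of all tested compounds plus 3 SD, set per campaign, cut at about 35% in these data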
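Compound dosing – single dose, 10.9 µM nominal final, DMSO 0.8% final · System – NS3 helicase fragment of HCV · Buffer or medium – MOPS pH 6.5, MgCl2, DTT, Tween20, BSA · Signal – Cy5 beacon fluorescence read at start and 1 h · Also added – annealed dual-labelled DNA beacon duplex, ATP-started · Schedule – 1 h at 25 °C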
eIF4H inh: inhibitors of RNA binding by human eIF4H. Q15056. eIF4H fluorescence polarization binding assay. inhibition, % at 35 µM. hit rate 0.94% among 290,000. AID 2012;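 further: calls also rest on retests at 20 µM and on dose response follow-up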
PABP FP inh: PABP-poly(A) binding inhibition. inhibition, % at 35 µM. P11940. PABP-poly(A) RNA binding, fluorescence polarization. hit rate 1% among 290,000;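 further: calls also rest on retests at 20 µM and on dose response follow-up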
Hits are given with their value; 0 = inactive; ? = inconclusive; - = not tested or not shown; + = active, no number. Unless noted, how the calls were made is not given here.

SMILES	FID counter	HCV core dimer	PABP1 MLLE inh	NS3 helicase inh	eIF4H inh	PABP FP inh
Cc1ccnc(SC2CC(=O)N(c3ccc(C(C)C)cc3)C2=O)n1 (stereo unspecified)	0	0	0	0	0	0
Cn1c2ccccc2c2ccc3c(c21)C(=O)C=CC3=O	-	-	0	-	-	-
C/C(=N\NC(=O)CCC(=O)Nc1ccccc1)c1cccs1	0	0	0	0	1.1	0
CC(NC(=O)c1cccc(S(=O)(=O)N2CCCCCC2)c1)c1ccccc1 (stereo unspecified)	-	-	0	-	-	-
CC(=O)Nc1ccc(S(=O)(=O)NCC(=O)N2CCN(S(=O)(=O)c3cccs3)CC2)cc1	-	-	43	-	-	-
CCOC(=O)Cc1csc(-n2sc3ccccc3c2=O)n1	0	59	0	0	0	0
FC(F)(F)c1ccccc1NC(=S)Nc1cccc2cnccc12	0	-	0	0	94	+
Cc1nc(N)sc1-c1csc(Nc2cccc(C(=O)O)c2)n1	0	-	0	0	85.1	52.6
CC(=O)c1ccc(-n2c(-c3cc(-c4ccco4)[nH]n3)n[nH]c2=S)cc1	0	0	0	0	0	0
CCOC(=O)C1=CC[C@@H](c2ccccc2C(F)(F)F)N(S(=O)(=O)c2ccc(C)cc2)[C@H]1c1ccc(C#N)cc1	-	-	0	-	-	-
O=C(O)CC(c1ccccc1)n1cccc1 (stereo unspecified)	0	0	0	0	0	0
CC1(C)Cc2c(C#N)c(N3CCN(C(=O)c4ccccc4Cl)CC3)nc(-c3ccco3)c2CS1	0	81	0	0	?	?
Cc1ccc2c(c1)S(=O)(=O)N(C)C(c1ccccc1)=C2	-	-	0	-	-	-
c1ccc(CN2CCC(Nc3nc(-c4cccs4)nc4ccccc34)CC2)cc1	59	0	0	0	0	0
CCc1nc2ccc(C(=O)NCC3CCCCC3)cn2c1N(CCC(C)C)CCN(C)C	-	-	0	-	-	-
COc1ccc(C(C)(NC(C)=O)c2nc(-c3cccc(NC(C)=O)c3)cs2)cc1 (stereo unspecified)	-	-	0	-	-	-
CCOC(=O)c1sc(N2C(=O)C(O)=C(C(=O)c3ccco3)C2c2ccc(C)o2)nc1C (stereo unspecified)	0	0	0	0	0	0
COc1ccc(C2NC(=S)NC3=C2CCCC3=C2SCCS2)cc1 (stereo unspecified)	0	48	0	0	0	0
N#Cc1c(N)n(CCNC(=O)c2ccc(Cl)cc2)c2nc3ccccc3nc12	0	0	0	0	0	0
CC1=CN2C(=N)/C(=C/c3ccco3)C(=O)N=C2S1	0	0	0	0	0	0
Cc1ccc(CN2C(=O)C3CCCN3c3ncccc32)cc1 (stereo unspecified)	0	0	0	0	0	0
Cc1ccc(S(=O)(=O)OCC(=O)Nc2ccc(C(=O)O)c(O)c2)cc1	-	-	43.6	-	-	-
CCCN(CC(=O)Nc1ccccc1C)C(=O)CSc1ccccc1C	-	-	0	-	-	-
COc1cc(OC)nc(Nc2nc(C(N)Cc3ccc(F)cc3)cs2)n1 (stereo unspecified)	-	-	0	-	-	-
Cc1ccc(C(=O)O)cc1NC(=S)NC(=O)c1ccc(-c2ccc(Cl)cc2)o1	0	0	51	0	0	0
SMILES	FID counter	HCV core dimer	PABP1 MLLE inh	NS3 helicase inh	eIF4H inh	PABP FP inh
COC(=O)c1sc2nc(-c3ccco3)ccc2c1N	0	0	0	0	55	0
CC(=O)Nc1ccc(S(=O)(=O)NCc2ccc3c(c2)cc(C)n3C)cc1	0	0	0	0	55	60
CC(=O)c1cc(O)c2ccccc2c1O	0	0	41	0	0	0
CN(C)C(=O)c1cn(-c2ccc(Cl)cc2)c(=O)c2ccccc12	0	0	0	0	0	0
CC(C)NC(=O)CCCC(=O)NC(C)C	0	0	0	0	2.2	64
N#Cc1c(NC(=O)CN2CCCCC2)sc2c1CCC2	0	0	0	0	45	0
Cn1c(=S)[nH]c2ccccc21	0	0	0	0	0	0
Cc1ccc(-n2c(C)cc(=O)cc2C)c(C)c1	0	0	0	0	0	0
Cc1cccc(/C=C/c2nc3ccccc3c(=O)n2Cc2ccccc2)c1	0	0	0	0	76.1	19.7
Cc1ccc(NS(=O)(=O)c2ccc(-n3cccn3)cc2)c(Cl)c1	-	-	0	-	-	-
CCc1cnc(Nc2nc(C(N)Cc3ccc(F)cc3)cs2)nc1 (stereo unspecified)	-	-	0	-	-	-
